In ChEMBL document CHEMBL1125033, “Structure-activity relationship of antiestrogens. Phenolic analogues of 2,3-diaryl-2H-1-benzopyrans” (J Med Chem, 1990):

Experiments:
[1] = target: T1, Estrogen receptor (Rattus norvegicus) (UniProt P06211+Q62986)
[2] = tested on: Anti-estrogen binding site (AEBS) (Rattus norvegicus); experiment: Relative binding affinity against Antiestrogen binding site(AEBS)
[3] = target: T1, Estrogen receptor (Rattus norvegicus); remark: listed apart in the source
[4] = target: T1, Estrogen receptor (Rattus norvegicus); experiment: Relative binding affinity against estrogen receptor(ER); assay type: protein assay
Summary of the method: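 Uterine cytosol from immature rats primed s.c. with 0.1 μg E₂ 24 h before sacrifice, one uterine equivalent per mL TEA buffer (pH 7.4, 7% DMF). Incubated 18-20 h at 4 °C with ³H-E₂ (5 × 10⁻⁹ M) and competitor at 10⁻⁴–10⁻⁹ M, in triplicate. Charcoal-dextran separation for 20 min, then scintillation counting.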

| Mean weight [1] [mg] | relative binding affinity (RBA) [2] | Mean weight [3] [mg] | relative binding affinity (RBA) [4] | Structure (SMILES) |
| --- | --- | --- | --- | --- |
| 15.3 | 225 | 18.6 | – | C1=C(c2ccccc2)C(c2ccc(OCCN3CCCCC3)cc2)Oc2ccccc21 (stereo not given) |
| 10.4 | 14 | 11.6 | 4.2 | Oc1ccc(C2=Cc3ccccc3OC2c2ccc(OCCN3CCCCC3)cc2)cc1 (stereo not given) |
| 25.5 | 6.5 | 25.6 | 93 | O=C(c1ccc(OCCN2CCCC2)cc1)c1c(-c2ccc(O)cc2)sc2cc(O)ccc12 |
| 10.6 | 2.2 | 12.4 | 49 | Oc1ccc(C2=Cc3ccc(O)cc3OC2c2ccc(OCCN3CCCCC3)cc2)cc1 (stereo not given) |

Further lines, the molecule ahead of its results:

| Structure (SMILES) | Mean weight [1] [mg] | relative binding affinity (RBA) [2] | Mean weight [3] [mg] | relative binding affinity (RBA) [4] |
| --- | --- | --- | --- | --- |
| COc1ccc(C2=C(C(=O)c3ccc(OCCN4CCCC4)cc3)c3ccccc3CC2)cc1 | 18.6 | 25 | 29.1 | 8 |
| Oc1ccc2c(c1)OC(c1ccc(OCCN3CCCCC3)cc1)C(c1ccccc1)=C2 (stereo not given) | 15.2 | 13 | 21.2 | 9.5 |
| Oc1ccc(C2=Cc3ccc(O)cc3OC2c2ccc(O)cc2)cc1 (stereo not given) | 14.2 | – | 44.2 | 2.2 |
| COc1ccc2c(c1)OC(c1ccc(OCCN3CCCCC3)cc1)C(c1ccccc1)=C2 (stereo not given) | 22.6 | 21 | 43.1 | 0.02 |
